Activity and EC50 data for five compounds are collected here from ChEMBL document CHEMBL4428062, “Human Toll-like Receptor (TLR) 8-Specific Agonistic Activity in Substituted Pyrimidine-2,4-diamines” (J Med Chem, 2016).

pEC50: −log10 of the molar value. Active and inactive are the calls of the source. The calls are words filed in the database; no cut-off is given here.

Test [1] deals with Toll-like receptor 2 (Homo sapiens) (UniProt O60603). As to the kind of experiment: Agonist activity at human TLR2 expressed in HEK293 cells assessed as induction of NF-kappaB activity by secreted alkaline phosphatase reporter gene assay. It is filed as cell-based. A digest of the protocol:
(§1)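 HEK293 reporter lines stably co-transfected with the respective human TLR and an NF-κB/AP-1-driven secreted alkaline phosphatase gene, kept in selection medium. About 10^5 cells/ml were incubated with graded concentrations of stimuli. Supernatant sAP was read spectrophotometrically at 620 nm using a chromogenic substrate in detection medium. EC50 was taken as the arithmetic mean of quadruplicate samples.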
(A reporter such as luciferase makes a cellular process visible.)

Test [2] concerns the target T1, Toll-like receptor 8 (Homo sapiens) (UniProt Q9NR97).
T1 sequence (whole entry): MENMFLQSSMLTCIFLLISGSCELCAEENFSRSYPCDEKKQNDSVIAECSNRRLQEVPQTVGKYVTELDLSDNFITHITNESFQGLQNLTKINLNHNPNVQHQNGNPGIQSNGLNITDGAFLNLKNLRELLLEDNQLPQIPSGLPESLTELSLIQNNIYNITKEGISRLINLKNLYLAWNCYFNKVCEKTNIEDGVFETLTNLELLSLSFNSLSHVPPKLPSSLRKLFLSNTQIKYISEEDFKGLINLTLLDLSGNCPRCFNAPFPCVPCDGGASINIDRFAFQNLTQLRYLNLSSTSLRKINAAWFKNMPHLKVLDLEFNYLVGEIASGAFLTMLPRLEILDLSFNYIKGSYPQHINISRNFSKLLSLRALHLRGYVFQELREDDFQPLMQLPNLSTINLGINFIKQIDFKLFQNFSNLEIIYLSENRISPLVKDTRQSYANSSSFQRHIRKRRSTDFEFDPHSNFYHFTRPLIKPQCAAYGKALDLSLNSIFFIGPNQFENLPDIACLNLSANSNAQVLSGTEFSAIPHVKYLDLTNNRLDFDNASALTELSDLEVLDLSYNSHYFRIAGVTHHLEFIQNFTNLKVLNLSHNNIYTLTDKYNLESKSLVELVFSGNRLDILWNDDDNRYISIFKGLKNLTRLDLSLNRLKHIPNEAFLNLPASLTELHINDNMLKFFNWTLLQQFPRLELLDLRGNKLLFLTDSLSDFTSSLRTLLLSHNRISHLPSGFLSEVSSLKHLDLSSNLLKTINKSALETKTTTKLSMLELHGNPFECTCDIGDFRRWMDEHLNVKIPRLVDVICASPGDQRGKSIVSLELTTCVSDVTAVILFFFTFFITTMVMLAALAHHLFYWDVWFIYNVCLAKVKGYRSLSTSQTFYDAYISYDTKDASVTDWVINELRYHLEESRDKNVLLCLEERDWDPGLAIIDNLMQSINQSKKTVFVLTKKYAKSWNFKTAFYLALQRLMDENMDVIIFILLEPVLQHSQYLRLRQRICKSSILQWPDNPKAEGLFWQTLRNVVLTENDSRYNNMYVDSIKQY
As to the kind of experiment: Agonist activity at TLR8 in human PBMC assessed as Th1-biased stimulatory activity measured as IL-12 release after 16 hrs by immunoassay. The essentials:
(§2)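 Freshly isolated human PBMC from venipuncture blood (informed consent), 10^5 cells/well, stimulated 16 h with graded concentrations of compound. Supernatants collected by centrifugation and cytokines quantified in duplicate with a multiplexed cytokine/chemokine magnetic bead array.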

Test [3] deals with T1, Toll-like receptor 8 (Homo sapiens). As to the kind of experiment: Agonist activity at TLR8 in human PBMC assessed as induction of IL-8 levels after 16 hrs by immunoassay. A digest of the protocol:
as §2

Test [4] has as its target Toll-like receptor 4 (Homo sapiens) (UniProt O00206). As to the kind of experiment: Agonist activity at human TLR4 expressed in HEK293 cells assessed as induction of NF-kappaB activity by secreted alkaline phosphatase reporter gene assay. It is filed as cell-based. A digest of the protocol:
as §1

Test [5] has as its target T2, Toll-like receptor 7 (Homo sapiens) (UniProt Q9NYK1).
T2 sequence (whole entry): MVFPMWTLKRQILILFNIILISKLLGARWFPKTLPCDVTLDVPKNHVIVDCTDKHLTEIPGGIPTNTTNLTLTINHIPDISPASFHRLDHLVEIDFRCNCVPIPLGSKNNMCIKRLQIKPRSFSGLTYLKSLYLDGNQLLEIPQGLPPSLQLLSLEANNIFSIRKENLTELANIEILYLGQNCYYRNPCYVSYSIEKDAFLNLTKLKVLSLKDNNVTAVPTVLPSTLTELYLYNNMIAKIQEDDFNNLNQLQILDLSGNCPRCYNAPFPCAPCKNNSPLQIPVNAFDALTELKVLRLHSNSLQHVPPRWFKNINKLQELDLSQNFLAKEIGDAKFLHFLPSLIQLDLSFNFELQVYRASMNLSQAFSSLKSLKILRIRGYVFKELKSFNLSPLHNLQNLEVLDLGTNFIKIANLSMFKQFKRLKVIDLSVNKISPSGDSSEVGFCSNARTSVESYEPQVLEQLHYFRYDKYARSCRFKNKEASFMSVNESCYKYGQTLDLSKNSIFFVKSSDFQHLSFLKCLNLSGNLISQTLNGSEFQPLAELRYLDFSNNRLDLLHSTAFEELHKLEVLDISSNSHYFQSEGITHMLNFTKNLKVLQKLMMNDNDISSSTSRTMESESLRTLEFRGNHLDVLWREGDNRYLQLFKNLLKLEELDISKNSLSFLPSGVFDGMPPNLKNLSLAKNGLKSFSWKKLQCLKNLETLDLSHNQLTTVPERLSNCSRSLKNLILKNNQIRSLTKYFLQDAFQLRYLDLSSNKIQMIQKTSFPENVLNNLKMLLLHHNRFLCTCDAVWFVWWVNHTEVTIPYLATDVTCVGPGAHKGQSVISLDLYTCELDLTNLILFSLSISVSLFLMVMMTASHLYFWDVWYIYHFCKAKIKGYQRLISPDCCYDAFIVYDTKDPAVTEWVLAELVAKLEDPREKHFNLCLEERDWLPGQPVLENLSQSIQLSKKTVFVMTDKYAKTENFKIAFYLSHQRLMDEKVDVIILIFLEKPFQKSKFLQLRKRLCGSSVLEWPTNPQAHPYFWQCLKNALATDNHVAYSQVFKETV
As to the kind of experiment: Agonist activity at human TLR7 expressed in HEK293 cells assessed as induction of NF-kappaB activity by secreted alkaline phosphatase reporter gene assay. It is filed as cell-based. A digest of the protocol: as §1

Test [6] deals with T3, Toll-like receptor 8 (Homo sapiens, UniProt Q9NR97).
T3 sequence (Q9NR97 whole entry): T1 sequence (whole entry)
Nature of the test: Agonist activity at TLR8 in human PBMC assessed as increase in TNF-alpha production after 16 hrs by immunoassay. A digest of the protocol: as §2

Sequence of Toll-like receptor 2 (Homo sapiens) (O60603 whole entry): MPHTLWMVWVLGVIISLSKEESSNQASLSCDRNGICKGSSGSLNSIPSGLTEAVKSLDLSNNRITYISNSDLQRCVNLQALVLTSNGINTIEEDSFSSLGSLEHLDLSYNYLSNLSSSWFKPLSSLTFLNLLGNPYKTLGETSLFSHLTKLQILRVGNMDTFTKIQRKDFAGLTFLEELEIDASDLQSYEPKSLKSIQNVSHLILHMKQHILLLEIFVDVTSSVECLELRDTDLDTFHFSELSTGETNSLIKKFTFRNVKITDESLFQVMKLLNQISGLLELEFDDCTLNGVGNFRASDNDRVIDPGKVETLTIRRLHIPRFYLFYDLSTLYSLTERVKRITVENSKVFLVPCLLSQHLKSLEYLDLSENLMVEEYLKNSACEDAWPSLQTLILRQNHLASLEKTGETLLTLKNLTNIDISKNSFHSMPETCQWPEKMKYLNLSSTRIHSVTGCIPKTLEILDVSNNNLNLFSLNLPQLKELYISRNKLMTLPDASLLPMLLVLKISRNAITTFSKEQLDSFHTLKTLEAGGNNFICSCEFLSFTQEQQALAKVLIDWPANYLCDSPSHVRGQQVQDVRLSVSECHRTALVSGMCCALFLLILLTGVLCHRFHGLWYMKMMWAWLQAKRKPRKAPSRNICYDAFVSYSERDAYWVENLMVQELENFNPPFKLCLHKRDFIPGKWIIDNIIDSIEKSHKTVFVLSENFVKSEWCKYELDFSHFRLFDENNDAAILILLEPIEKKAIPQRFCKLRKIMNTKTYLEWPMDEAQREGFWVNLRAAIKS
Sequence of Toll-like receptor 4 (Homo sapiens) (O00206 whole entry): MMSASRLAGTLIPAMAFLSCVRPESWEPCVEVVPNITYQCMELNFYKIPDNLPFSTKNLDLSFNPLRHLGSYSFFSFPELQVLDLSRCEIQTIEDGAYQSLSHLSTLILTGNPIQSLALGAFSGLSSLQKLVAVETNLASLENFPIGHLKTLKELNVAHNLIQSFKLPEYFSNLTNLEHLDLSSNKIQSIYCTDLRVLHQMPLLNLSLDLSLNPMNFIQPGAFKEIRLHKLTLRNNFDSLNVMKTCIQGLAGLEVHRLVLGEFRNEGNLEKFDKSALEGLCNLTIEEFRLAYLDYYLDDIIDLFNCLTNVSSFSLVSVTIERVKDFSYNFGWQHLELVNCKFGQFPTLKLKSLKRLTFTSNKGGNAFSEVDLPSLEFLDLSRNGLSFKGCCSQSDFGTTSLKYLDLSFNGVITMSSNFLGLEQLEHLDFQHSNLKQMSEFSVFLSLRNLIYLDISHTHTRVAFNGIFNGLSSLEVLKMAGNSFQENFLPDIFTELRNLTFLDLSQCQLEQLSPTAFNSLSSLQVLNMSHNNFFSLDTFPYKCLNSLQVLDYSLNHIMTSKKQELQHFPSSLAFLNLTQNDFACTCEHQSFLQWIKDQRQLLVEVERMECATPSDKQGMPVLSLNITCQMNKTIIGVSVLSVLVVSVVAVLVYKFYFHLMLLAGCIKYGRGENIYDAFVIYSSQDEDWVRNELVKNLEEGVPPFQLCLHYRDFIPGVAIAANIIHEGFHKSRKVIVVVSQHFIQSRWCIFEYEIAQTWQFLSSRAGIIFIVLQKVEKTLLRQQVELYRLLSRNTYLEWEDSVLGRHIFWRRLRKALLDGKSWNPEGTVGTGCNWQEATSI

Turning to `CCCCNc1nc(N)nc(-c2ccccc2)c1CCCCN`, the result in test [1], in test [2], in test [3], in test [4] and in test [5] was inactive.

Broadly, the pEC50 is the negative decadic logarithm of the EC50, by convention in mol/L. Regarding `CCCCNc1nc(N)nc(C)c1CCCCN`, the result in test [1], in test [3], in test [4] and in test [5] was inactive. Also, the pEC50 in test [6] is 5.03. Besides, in test [2], the outcome was Active.

`CCCCNc1nc(N)nc(C)c1I`: the result in test [1], in test [4] and in test [5] was inactive. Further, the outcome in test [2] and in test [3] was Active.

For the compound `CCCCNc1cc(-c2ccccc2)nc(N)n1`, the result in test [1], in test [2], in test [3], in test [4] and in test [5] was inactive.

Consider `CCCCCn1c(N)nc2c(C)cccc21`, for which the result in test [1], in test [4] and in test [5] was inactive. Also, in test [3], the outcome was Active.
